In the library only some 4.6% were active in any assay of this set; here they are far more common.
GPR7 antagonist – antagonists of human GPR7 (neuropeptides B/W receptor 1); inhibition, % at 4.4 µM; GPR7-expressing cells, fluorescence antagonist assay; AID 1861; P48145; 1.1% of 290,000 active; in the data active = inhibition above about 16%, passing the limit was not always enough;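 note: cells stimulated with the agonist NPW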
OX1R antag-1 – antagonists of human orexin 1 receptor | O43613 | inhibition, % at 5 µM | 0.43% of 330,000 active | CHO/OX1R cells, Fluo-8 calcium fluorescence, orexin A | AID 434989;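 active = inhibition above its plate's threshold, mean inhibition of all tested compounds on the plate plus 3 SD, cut at about 37% in these data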
Target sequence (O43613 whole entry, looked up): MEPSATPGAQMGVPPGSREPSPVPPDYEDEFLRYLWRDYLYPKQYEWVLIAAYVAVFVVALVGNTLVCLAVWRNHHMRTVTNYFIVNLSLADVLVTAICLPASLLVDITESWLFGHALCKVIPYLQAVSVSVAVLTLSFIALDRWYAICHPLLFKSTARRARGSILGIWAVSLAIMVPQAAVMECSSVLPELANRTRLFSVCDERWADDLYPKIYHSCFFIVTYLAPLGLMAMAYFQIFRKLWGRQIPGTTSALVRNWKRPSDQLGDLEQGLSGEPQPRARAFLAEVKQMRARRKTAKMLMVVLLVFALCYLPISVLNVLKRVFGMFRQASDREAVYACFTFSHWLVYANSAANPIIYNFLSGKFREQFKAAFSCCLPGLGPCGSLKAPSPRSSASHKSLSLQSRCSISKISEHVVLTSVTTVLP
TAAR1 ag – human TAAR1 agonism. Q96RJ0. AID 624467. CHO RD-HGA16 TAAR1, Fluo-8 calcium fluorescence; vehicle wells 0%, saturating PEA agonist 100%. 0.99% of 360,000 active. activation, % at 3 µM;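 active = activation above the mean activation of all test compounds in the run plus 3 SD, cut at about 38% in these data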
Target sequence (Q96RJ0 whole entry, looked up): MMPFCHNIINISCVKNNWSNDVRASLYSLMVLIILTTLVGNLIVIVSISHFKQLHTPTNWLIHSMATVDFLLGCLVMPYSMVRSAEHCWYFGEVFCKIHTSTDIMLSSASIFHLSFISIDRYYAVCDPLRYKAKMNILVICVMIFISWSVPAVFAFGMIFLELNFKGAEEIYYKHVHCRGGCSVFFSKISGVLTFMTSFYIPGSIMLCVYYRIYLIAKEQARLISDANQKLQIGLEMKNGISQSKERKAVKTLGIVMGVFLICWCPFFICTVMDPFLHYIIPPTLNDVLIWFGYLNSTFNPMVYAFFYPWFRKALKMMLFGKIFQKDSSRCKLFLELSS
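Assay system: CHO-derived RD-HGA16 cells with stable Gα16 and human TAAR1; timing: 17-24 h seeding, 75 min 37 °C dye, 30 min RT; read-out: % activation from peak over basal fluorescence ratio, DMSO-to-PEA scaled; measured by: kinetic Fluo-8 calcium fluorescence; benchmarks: low control DMSO, high control PEA (EC100); doses: 3 µM single concentration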
OX1R antag-2 – blocks the human orexin 1 receptor; inhibition, % at 6.6 µM; AID 485270; O43613; 1.8% of 330,000 active; OX1R-expressing cells, FRET antagonist read-out; in the data active = inhibition mostly above about 38%, no sharp cut-off; inactive = mostly below about 40%
TAAR1 antag – human TAAR1 antagonism. Q96RJ0. CHO RD-HGA16 TAAR1, Fluo-8 calcium fluorescence, antagonist. inhibition, % at 3 µM. 1.5% of 360,000 active. AID 624466;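 active = inhibition above a per-plate cutoff, the mean inhibition of test compounds on that plate plus 3 SD, cut at about 49% in these data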
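Assay system: RD-HGA16 CHO cells with stable hTAAR1 and Gα16 / Reagent: EC80 β-phenethylamine stimulus / Doses: 3 µM, single point / Timing: dye loading 75 min at 37 °C, then 30 min room temperature / Measured by: Fluo-8 intracellular calcium dye fluorescence, real-time kinetic reads / Controls: vehicle wells and EC80 agonist wells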
CHO parental Ca – counter-screen for OX1R antagonists: effect in parental CHO cells | parental CHO-K1, ATP-induced calcium, Fluo-8 fluorescence | 0.63% of 330,000 active | inhibition, % at 5.6 µM;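 active = inhibition above that plate's mean sample inhibition plus 3 SD, cut at about 26% in these data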
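material = parental CHO cells | also added = ATP as calcium-mobilizing challenge | dosing = single point at 5.6 µM | detection = intracellular calcium via Fluo-8 no-wash fluorescent dye | read-out = % inhibition | benchmarks = low control ATP plus DMSO, high control DMSO only | repeats = one well per compound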
Each line names hits and unclear results; the compound was inactive in the other large screens.

CCCCCCC12Cc3cc(OC)c(OC)cc3C(O1)C1=C(O2)C(C)(C)CCC1=O (stereo not drawn)	none (no result: GPR7 antagonist, OX1R antag-1, OX1R antag-2, CHO parental Ca)
Fc1cccc(F)c1-c1nc(-c2ccncc2)no1	none
O=C(NCc1ccc(F)cc1)c1ccc(N2CCc3ccccc32)c([N+](=O)[O-])c1	TAAR1 antag 52
COc1cc(OC)cc(-c2nnc(SCc3c(F)cccc3Cl)o2)c1	CHO parental Ca 38
Cc1cccc(C)c1C(O)c1ncc(-c2ccccc2F)[nH]1 (stereo not drawn)	none (no result: GPR7 antagonist, OX1R antag-1, OX1R antag-2, CHO parental Ca)
CCN(CC(=O)NC)S(=O)(=O)c1ccc(Br)cc1	GPR7 antagonist 16.3
Cc1cc(C)n2nc(SCc3nnc(-c4ccc(F)cc4)o3)nc2n1	none (no result: TAAR1 ag, TAAR1 antag)
COc1ccc(N(C(=O)c2snc(C(N)=O)c2N)C(C(=O)NC2CCCC2)c2ccc3ncccc3c2)cc1 (stereo not drawn)	none
Cc1ccc(N=Nc2c(=O)[nH]n3c(=O)cc(C)[nH]c23)cc1	OX1R antag-2 55
COc1cccc2cc(-c3cn4cccc(C)c4n3)c(=O)oc12	none
CC(=O)N1CCN(C2=NC(=O)/C(=C\c3cccs3)S2)CC1	OX1R antag-2 41
CC(=O)Nc1cccc(NC(=O)COC(=O)CO/N=C(\C)c2ccc3c(c2)OCO3)c1	OX1R antag-2 74
COc1ccc(OC)c(NC(=O)COC(=O)c2c3c(nc4ccccc24)CCCC3)c1	OX1R antag-2 57
COC(=O)c1ccc(NC(=O)CCN2C(=O)NC(C)(C)C2=O)cc1	none (no result: GPR7 antagonist)
COc1ccc(C)cc1S(=O)(=O)N(C)CC(=O)N1CCN(c2ccccc2)CC1	none
COc1cc(SC#N)ccc1N=Cc1c(C)[nH]n(-c2ccc(C)c(C)c2)c1=O	OX1R antag-1 96, TAAR1 antag 87, CHO parental Ca 96
CN(CC(=O)N1CCCCC1)S(=O)(=O)c1cccc2nsnc12	OX1R antag-2 54.5
COC(=O)c1ccccc1NC(=O)CCCn1nc([N+](=O)[O-])c(Br)c1C	OX1R antag-2 75.0
O=C(OCC(=O)c1c[nH]c2ccccc12)c1ccc([N+](=O)[O-])s1	OX1R antag-2 51
Cc1ccc2c(c1)nnn2C1CCN(S(=O)(=O)c2ccc(C(=O)N3C(C)CCCC3C)cc2)CC1 (stereo not drawn)	OX1R antag-1 59, CHO parental Ca 56
CC(C)CN(Cc1c(O)ccc2ccccc12)CC(C)C	none
COc1cccc(CNC(=O)C(C)n2ccc3cc(S(=O)(=O)N4CCCCCC4)ccc32)c1 (stereo not drawn)	none
O=C(CC1SC(=O)N(Cc2cccc3ccccc23)C1=O)Nc1nccs1 (stereo not drawn)	OX1R antag-2 62
Cc1ccc(-n2cccc2/C=C2/C(=N)N3C(=NC2=O)SN=C3S(C)(=O)=O)cc1	none
CCOc1ccc(-n2c(=S)sc3c(=O)[nH]c(SCC(=O)C(C)(C)C)nc32)cc1	OX1R antag-2 47.9
CC(OC(=O)C1CC2CCCC(C1)C2=O)C(=O)Nc1cccc([N+](=O)[O-])c1 (stereo not drawn)	none (no result: GPR7 antagonist)
CCOC(=O)c1c(C)[nH]c(C)c1S(=O)(=O)NCc1ccc(OCC)cc1	none
Cc1nc2nc(-c3cccs3)[nH]c2cc1Br	OX1R antag-2 42.6 (no result: GPR7 antagonist)
COc1ccc(NC(=O)CC2Oc3ccccc3NC2=O)c(OC)c1 (stereo not drawn)	none
O=S1(=O)c2cccc3cccc(c23)N1Cc1nnc(-c2ccccc2Br)o1	CHO parental Ca 32
Cc1noc(C)c1S(=O)(=O)NC(=O)C1(C)CCN1C(=O)C1(c2ccc(Cl)cc2)CCC1 (stereo not drawn)	none (no result: GPR7 antagonist, OX1R antag-1, OX1R antag-2, CHO parental Ca)
CCC1CCCCN1S(=O)(=O)c1ccc(S(=O)(=O)N(Cc2cccs2)C2CC2)cc1 (stereo not drawn)	OX1R antag-1 54
CC(/C=C/C=C/c1ccccc1)=N/NC(=O)c1ccc2c(c1)OCCO2	none
COc1ccc(/C=C2/C(=O)N(c3c(F)c(F)c(F)c(F)c3F)N=C2C)cc1	TAAR1 ag 42
O=C(Nc1ccc(Cl)c(Cl)c1)Nc1ccc(Br)cc1F	CHO parental Ca 36
CN1CCN(c2ccc([N+](=O)[O-])cc2/C=N/NC(=O)c2cccc([N+](=O)[O-])c2)CC1	OX1R antag-2 66
CCc1cccc2c(C(=O)COC(=O)c3ccc([N+](=O)[O-])s3)c[nH]c12	none
Oc1ccc(C2=NN(c3ccccc3)C(c3ccc(F)cc3)C2)cc1 (stereo not drawn)	CHO parental Ca 58
Cc1cc(OCC(=O)NC(Cc2ccc(Cl)cc2)C(=O)O)c2c(C)c(C)c(=O)oc2c1 (stereo not drawn)	none
COc1ccc(C(N)c2nccc3cc(OC)c(OC)cc23)cc1OC (stereo not drawn)	OX1R antag-2 72.7 (no result: TAAR1 ag, TAAR1 antag)
Cc1nn(-c2ccccc2)c(C)c1NC(=O)COC(=O)/C=C/c1ccccc1	TAAR1 antag 60 (no result: GPR7 antagonist)
O=C(NC1CC2CCC(C1)N2Cc1ccccc1)c1ccccc1Cl (stereo not drawn)	none
O=C(CN1CCOc2ccccc21)NC1CCN(Cc2ccccc2)CC1	none
O=C(c1ccc2[nH]c(=O)c(=O)[nH]c2c1)N1CCN(c2ccccc2)CC1	none
O=c1nc(-c2ccccc2)n(-c2ccccc2)[nH]1	none
NS(=O)(=O)c1ccc(CNC(=O)Cc2cccs2)cc1	none
CC(C)(O)C#Cc1cccc(-c2nc(C(=O)NCCCN3CCOCC3)cc3c2[C@H](CCO)N(S(=O)C(C)(C)C)C3)c1 (stereo partly drawn)	none (no result: GPR7 antagonist, OX1R antag-1, OX1R antag-2, CHO parental Ca)
COc1ccc(NC(=O)CSc2nnc3ccc(-c4ccncc4)nn23)cc1	none (no result: GPR7 antagonist)
O=C(c1cc2nc(-c3ccc(F)cc3)cc(C(F)(F)F)n2n1)N1CCCCC1c1cccnc1 (stereo not drawn)	CHO parental Ca 42
Cn1c(=O)c2cc(NCc3ccccc3)nnc2n(C)c1=O	OX1R antag-2 48
Cc1ccc(Cn2c(=N)c(C(=O)NC3CCCC3)cc3c(=O)n4ccccc4nc32)cc1	none (no result: TAAR1 ag, TAAR1 antag)
N#Cc1cc(Nc2c(N)nc[nH]c2=O)c([N+](=O)[O-])cc1C#N	OX1R antag-2 48
CN(C)CC(CCC(CN(C)C)C(=O)c1ccccc1)C(=O)c1ccccc1 (stereo not drawn)	GPR7 antagonist 37.9 (no result: OX1R antag-1, TAAR1 ag, OX1R antag-2, TAAR1 antag, CHO parental Ca)
COc1cccc2c1C(=O)c1c(O)c3c(c(O)c1C2=O)C[C@@](O)(C(=O)CO)C[C@@H]3O[C@H]1C[C@H](N)[C@H](O)[C@H](C)O1	OX1R antag-2 44
O=C(NCc1cccnc1)/C(=C\c1ccc(-c2ccc(Cl)c(Cl)c2)o1)S(=O)(=O)c1ccccc1	GPR7 antagonist 30.7
CC1=C(C(=O)Nc2cccc(C(=O)N3CCN(c4cccc(C(F)(F)F)c4)CC3)c2)SCCO1	OX1R antag-1 62.1, TAAR1 antag 55.7, CHO parental Ca 40.0
CCn1ccnc1CN(C)Cc1c(C(=O)N2CCCCCCC2)nc2ccc(Cl)cn12	none
CCC(CNc1cc(OC)cc2cccnc12)NC1CCCCC1 (stereo not drawn)	OX1R antag-2 57.6
CCOCC(=O)Nc1c(C(=O)Nc2ccccc2OC)oc2ccccc12	none
Cc1nn(-c2ccccc2)c2sc(-c3n[nH]c(=S)o3)cc12	OX1R antag-2 41
O=C(NNC(=O)c1ccccc1[N+](=O)[O-])c1cnccn1	none

Assay outcomes (PubChem BioAssay)
